Compound activity: PubChem BioAssay, Broad Institute
Most compounds without a hit are left out; they make up all but 2.6% or so of the library.
GSIS activator = primary screen for activators of insulin secretion dependent on glucose, INS-1E cells, GLuc reporter luminescence; AID 743287; 0.61% of 370,000 active; activation, % at 16.6 µM; INS-1E GLuc reporter insulin secretion, 2-3 h;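 active = lowest replicate activation of at least 40%, so every replicate reaches that level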
E-selectin induc = E-selectin induction on HUVECs; HUVEC E-selectin immunofluorescence imaging; normalized: neutral wells 0, TNF-alpha wells 100; 0.37% of 260,000 active; activation, % at 7.58 µM;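 active = mean E-selectin-positive cell signal at least 10% of the positive control, reached in at least 60% of replicates, without over 20% cell loss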
Target sequence (P16581 whole entry, looked up): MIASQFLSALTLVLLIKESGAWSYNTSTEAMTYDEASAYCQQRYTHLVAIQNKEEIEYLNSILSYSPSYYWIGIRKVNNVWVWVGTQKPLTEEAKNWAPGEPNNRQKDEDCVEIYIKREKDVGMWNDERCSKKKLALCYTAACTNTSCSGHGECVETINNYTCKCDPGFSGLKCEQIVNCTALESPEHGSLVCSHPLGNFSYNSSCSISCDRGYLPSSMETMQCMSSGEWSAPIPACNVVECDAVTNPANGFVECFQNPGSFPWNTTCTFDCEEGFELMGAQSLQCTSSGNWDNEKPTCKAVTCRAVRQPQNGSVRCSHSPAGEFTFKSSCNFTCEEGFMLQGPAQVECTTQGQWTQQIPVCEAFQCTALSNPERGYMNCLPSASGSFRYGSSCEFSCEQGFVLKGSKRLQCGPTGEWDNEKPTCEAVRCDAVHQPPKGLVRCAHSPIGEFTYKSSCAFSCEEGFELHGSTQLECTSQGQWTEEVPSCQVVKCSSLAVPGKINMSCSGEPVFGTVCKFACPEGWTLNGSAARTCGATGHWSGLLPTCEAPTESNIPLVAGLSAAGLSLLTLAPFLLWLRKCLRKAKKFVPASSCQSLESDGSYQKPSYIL
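Test system: HUVEC; input: 3,000 HUVEC/well; measured by: immunofluorescence imaging; read-out: % PE-positive cells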
RAD54 branch = RAD54 (human) branch migration inhibition; inhibition, % at 10.4 µM; Q92698; 0.14% of 360,000 active; RAD54 Holliday junction branch migration, FAM/BHQ fluorescence;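 active = mean normalized replicate activity at least 40 and at least half of replicates scoring 40 or more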;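 note: inhibitors cause a drop in the FAM fluorescence signal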
MLL AF4-AF9 inh = inhibitors of human MLL-AF4/AF9 interaction | AID 651704 | P42568 | AlphaScreen, biotin-AF4 peptide binding to FLAG-AF9 | 0.47% of 350,000 active | inhibition, % at 10 µM;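 active = every replicate reaching a set inhibition limit, whatever the replicate mean, cut at about 25% in these data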
Ecoli rRNA inh = inhibitors of bacterial rRNA selective over humanized ribosomes. E. coli WT GFP vs humanized-ribosome RFP mutants, fluorescence, 24 h; hits give low values; DMSO median 0, no signal -100. GFP signal change (wild-type ribosome), % (test concentration not listed). 1.6% of 350,000 active. AID 720706;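 active = significant combined selectivity score with lowered wild-type GFP, culture density cut under 30%, mutant RFP and density less affected; inactive = any of these conditions unmet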
RAD52 inh = RAD52 (human) annealing inhibition. P43351. recombinant RAD52 DNA annealing, FRET fluorescence. inhibition, % at 18.7 µM. 0.46% of 360,000 active;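 active = every replicate showing at least 50% inhibition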
Hits are given with their value; n = inactive; u = inconclusive; x = no result shown; ! = a repeat was not active.

SMILES	GSIS activator	E-selectin induc	RAD54 branch	MLL AF4-AF9 inh	Ecoli rRNA inh	RAD52 inh
O=C(COc1ccc(Cl)cc1)Nc1nc(-c2ccncc2)cs1	n	n	n	n	n	n
Oc1ccc(C=NNc2ccccn2)c(O)c1	n	n	x	42	n	n
O=C(NCC1CCOCC1)c1cc(COc2cccc(C(F)(F)F)c2)on1	n	n	n	n	n	n
Cc1cc(Cn2nc(C(=O)NCC3CC3)cc2-c2ccccc2)on1	n	n	n	n	-27	n
Cc1ccc(C(=O)NNC(=O)CSc2nnc(CNc3ccc(F)cc3)n2C)cc1	n	236	x	n	n	n
COc1ccc(NC(=O)N2CCCCN3[C@@H](CO)[C@@H](c4ccc(-c5ccccc5F)cc4)[C@@H]3C2)cc1	n	n	n	n	n	65
O=C(COC(=O)c1ccccc1NC(=O)c1ccccc1)c1ccc([N+](=O)[O-])cc1	x	x	n	x	x	x
O=C(COC(=O)CSc1cccc2cccc(Cl)c12)Nc1ncc(C(F)(F)F)cc1Cl	n	x	x	n	n	n
O=C1/C(=C/c2ccccc2)SC(=S)N1CCCC(=O)N1CCCCC1CCO (stereo unspecified)	n	n	x	n	n	n
CC(C)C#Cc1ccc([C@H]2[C@@H](CO)N3C(=O)CN(C(=O)NC4CCCCC4)C[C@@H]23)cc1	n	n	x	n	n	58
CNS(=O)(=O)c1cccc(C(=O)OCC(=O)c2c(N)n(Cc3ccccc3)c(=O)n(C)c2=O)c1	n	x	n	n	-26	n
COc1ccc(-c2ccc3n(c2=O)C[C@@H]2[C@@H](CO)[C@H](C(=O)NCC4CC4)[C@H]3N2S(C)(=O)=O)cc1	n	n	n	n	n	n
COc1ccc(NC(=O)Nc2ccc3c(c2)C(=O)N([C@H](C)CO)C[C@H](C)[C@H](CN(C)Cc2ccccc2)OCCCC[C@H](C)O3)cc1	n	n	n	n	n	54
Cc1ccc(CNC(=O)c2cc(-c3ccccc3)n(Cc3cc(C)no3)n2)cc1	n	n	n	n	n	n
CCNC(=O)C[C@@H]1CC[C@@H]2[C@@H](COc3ccc(NC(=O)Nc4cccc(OC)c4)cc3C(=O)N2C)O1	n	76	n	x	n	x
COc1ccc(NC(=O)CSc2nnc3ccc(-c4cccnc4)nn23)c(OC)c1	70	x	n	n	n	n
OCCCc1cn(-c2ccccc2)c2ccccc12	n	x	x	n	-39.3	n
C=C(C)Cn1c(SCC#N)nc2ccccc2c1=O	x	x	n	x	x	x
COc1ccccc1Cn1c(=O)oc2ccccc21	43	n	n	n	n	n
COc1ccc2c3c([nH]c2c1)[C@H](CO)N(Cc1nccs1)CC31CCN(Cc2cncnc2)CC1	n	n	x	n	n	n
O=c1cc(-c2ccccc2)oc2ccc(Cl)cc12	n	x	x	n	n	n
Cc1ccc(NC(=O)c2cccs2)cc1NC(=O)c1ccccc1Cl	167	n	n	n	n	n
CCCCNC(=O)N1c2ccccc2CC1C (stereo unspecified)	n	155	x	n	n	n
CCC/C(=C1/c2ccccc2C(=O)N1c1ccccc1)c1ccc2[nH]ccc2c1	n	n	n	n	n	n
CNC(=O)NC(=O)C(C)OC(=O)c1oc2ccccc2c1CSc1ccc(Cl)cc1 (stereo unspecified)	n	n	x	n	n	n
SMILES	GSIS activator	E-selectin induc	RAD54 branch	MLL AF4-AF9 inh	Ecoli rRNA inh	RAD52 inh
CC(C)NC(=O)N(C)C[C@H]1Oc2ccc(NC(=O)CCN3CCOCC3)cc2C(=O)N([C@H](C)CO)C[C@H]1C	n	n	n	n	n	n
COc1ccc(NC(=O)Nc2cccc3c2O[C@H](CN(C)S(=O)(=O)c2ccc(OC)cc2)[C@H](C)CN([C@H](C)CO)C3=O)cc1	n	n	n	n	n	n
O=C([C@H]1[C@H](CO)[C@H]2Cn3c(cccc3=O)[C@@H]1N2C(=O)CC1CC1)N1CCc2ccccc2C1	n	n	x	n	n	n
CCCN1C[C@@H](C)[C@@H](OC)CN(C)C(=O)c2ccc(NC(=O)c3cccc(F)c3)cc2OC[C@H]1C	47!	n	n	u	n	n
COCC#Cc1cnc2c(c1)C(=O)N([C@H](C)CO)C[C@H](C)[C@@H](CN(C)C(=O)Nc1ccccc1F)O2	n	n	n	n	n	n
C[C@@H]1CN([C@@H](C)CO)C(=O)c2cc(NS(=O)(=O)c3ccc(F)cc3)ccc2O[C@@H](C)CCCCO[C@H]1CN(C)Cc1ccccc1	n	x	n	n	n	n
COc1ccc(NC(=O)Nc2ccc3c(c2)C(=O)N(C)C[C@@H](OC)[C@@H](C)CN[C@H](C)CO3)cc1	n	n	n	x	n	x
CCC(=O)N(C)C[C@H]1Oc2ncc(Br)cc2C(=O)N([C@@H](C)CO)C[C@H]1C	n	90	n	n	n	n
O=C1CCC(=O)N1CCC(c1ccc(F)cc1)c1ccco1 (stereo unspecified)	n	x	n	n	n	n
O=C(O)c1ccc2c(c1)N(Cc1ccc(F)cc1)C(=O)c1ccccc1S2	n	x	n	n	-20	n
C[C@H](CO)N1C[C@H](C)[C@@H](CN(C)C(=O)Cc2ccccn2)Oc2cc(C#C[C@@H](C)O)ccc2S1(=O)=O	41	n	n	n	n	n
O=C(NC1CCCC1)c1cc(-c2ccccc2Cl)on1	n	x	n	n	n	n
C/C=C1\COC(C(=O)NCc2ccccc2)(C(F)(F)F)C=C1C=C1CCCCC1 (stereo unspecified)	140.9	n	n	n	n	n
C[C@@H]1CCCCO[C@@H](CN(C)CC2CCCCC2)[C@@H](C)CN([C@@H](C)CO)C(=O)c2cc(N(C)C)ccc2O1	n	n	n	n	n	n
O=C(NCC[C@@H]1CC[C@H](NS(=O)(=O)c2cccc(F)c2)[C@H](CO)O1)C1CCCC1	n	n	n	n	n	n
O=C(NNC(=S)Nc1ccc(F)cc1)C1CC1c1ccc(Cl)cc1 (stereo unspecified)	n	n	x	n	-52.2	n
C[C@@H]1CN([C@H](C)CO)C(=O)c2cc(NC(=O)Cc3cn(C)c4ccccc34)ccc2O[C@H]1CN(C)Cc1ccc(Cl)c(Cl)c1	n	50.6	n	n	n	n
CCCS(=O)(=O)c1c(S(=O)(=O)CCC)c2c(C)cccn2c1C(=O)N/N=C/c1cc(O)cc(O)c1	n	n	n	n	-21	n
CC(=O)Nc1nc(N)n(-c2ccccc2)n1	x	x	n	x	x	x
CSc1nc(N2CCOCC2)cc(N2CCOCC2)n1	n	n	x	n	n	n
